{"data": "Measured values collected from several papers", "target": "Casein kinase II subunit alpha' (CSNK2A2, Homo sapiens, UniProt P19784)", "note": "Protocols differ between the studies behind these lines."}
{"SMILES": "CN([C@@H]1CCc2c(CC(=O)O)c3cc(S(C)(=O)=O)ccc3n2C1)S(=O)(=O)c1ccc(F)cc1", "test": "cell-free assay, competition with immobilised ligand", "conditions": "1 µM", "remaining binding": "100%"}
{"SMILES": "N[C@H]1CCN(c2nccc(-c3cnn4ncccc34)n2)C1", "test": "binding", "conditions": "1 µM", "remaining binding": "88%"}
{"SMILES": "CNC(=O)[C@@H]1CC[C@@H](n2c(-c3ccc4cnccc4c3)nc3ccc(C(=O)NCc4cccc(C(N)=O)c4)cc32)C1", "test": "binding, competition with immobilised ligand", "conditions": "1 µM", "remaining binding": "100%"}
{"SMILES": "O=C(N1CCS(=O)(=O)CC1)N1C[C@H](c2ccc(OC(F)(F)F)cc2)C[C@H](c2nc(C3CC3)no2)C1", "test": "cell-free assay, competition with immobilised ligand", "conditions": "1 µM", "remaining binding": "100%"}
{"SMILES": "c1cnn2ncc(-c3ccnc(N4CCC45COC5)n3)c2c1", "test": "binding", "conditions": "1 µM", "remaining binding": "24%"}
{"SMILES": "C=CC(=O)N1CCC(C(=O)NCC(=O)N2CCN(c3nc(-c4cnc(N)nc4C(F)F)nc(N4CCOCC4)n3)CC2)CC1", "test": "binding, competition with immobilised ligand", "conditions": "1 µM", "remaining binding": "100%"}
{"SMILES": "O=C(c1ccc(Nc2ncc(Cl)c(-c3cc4ccccc4s3)n2)cc1)N1CCC(N2CCCC2)CC1", "test": "binding, competition with immobilised ligand", "conditions": "1 µM", "remaining binding": "0.1%"}
{"SMILES": "CC1=C(C#N)[C@@H](c2ccc3[nH]nc(C)c3c2)C(C#N)=C(c2ccc(Cl)cc2)N1", "test": "cell-free assay, competition with immobilised ligand", "conditions": "1 µM", "remaining binding": "100%"}
{"SMILES": "Cc1cnn2ncc(-c3ccnc(N(C)C)n3)c2c1", "test": "binding", "conditions": "1 µM", "remaining binding": "69%"}
{"SMILES": "CC(C)(O)c1cncc(-c2nc3ccc(F)cc3n2C2CC2)c1", "test": "cell-free assay, competition with immobilised ligand", "conditions": "1 µM", "remaining binding": "100%"}
{"SMILES": "O=C(c1ccc(Nc2nccc(-c3cc4ccccc4s3)n2)cc1)N1CCC(N2CCCC2)CC1", "test": "binding, competition with immobilised ligand", "conditions": "1 µM", "remaining binding": "1.8%"}
{"SMILES": "COc1cnc(Nc2cccc(S(N)(=O)=O)c2)nc1N1CCN(c2ccccc2)CC1", "test": "binding, competition with immobilised ligand", "conditions": "1 µM", "remaining binding": "90%"}
{"SMILES": "CN(C)C(=O)Cn1cc(-c2nc(C3(c4ccc(-c5cnc(N)nc5)cc4)CC3)no2)cn1", "test": "cell-free assay, competition with immobilised ligand", "conditions": "1 µM", "remaining binding": "100%"}
{"SMILES": "CN(C)c1ncc(F)c(-c2cnn3ncccc23)n1", "test": "binding", "conditions": "1 µM", "remaining binding": "100%"}
{"SMILES": "CCOCCn1cc(C(=O)Nc2ccc(-n3nc(-c4cccnc4)cc3C(F)(F)F)cn2)ccc1=O", "test": "cell-free assay, competition with immobilised ligand", "conditions": "1 µM", "remaining binding": "100%"}
{"SMILES": "O=C(Nc1c[nH]nc1C(=O)NC1CCNCC1)c1cc(F)cc(F)c1", "test": "binding, competition with immobilised ligand", "conditions": "1 µM", "remaining binding": "100%"}
{"SMILES": "CCN1CCN(Cc2ccc(C(=O)Nc3ccc(C)c(Oc4ccc5c(c4)CC(=O)N5)c3)cc2C(F)(F)F)CC1", "test": "binding, competition with immobilised ligand", "conditions": "1 µM", "remaining binding": "95%"}
{"SMILES": "CN(c1nccc(-c2cnn3ncccc23)n1)C1CC1", "test": "binding", "conditions": "1 µM", "remaining binding": "100%"}
{"SMILES": "Cn1cc(Cl)c2c(Oc3c(F)cc(Nc4cc(Cl)nc(N)n4)cc3F)ccnc21", "test": "cell-free assay, competition with immobilised ligand", "conditions": "0.1 µM", "remaining binding": "89%"}
{"SMILES": "C[C@H]1CCN(c2nccc(-c3cnn4ncccc34)n2)C1", "test": "binding", "conditions": "1 µM", "remaining binding": "56%"}
{"SMILES": "O=C(NCCCN1CCOCC1)c1ccc(Nc2ncc(Cl)c(-c3ccc(Cl)s3)n2)cc1", "test": "binding, competition with immobilised ligand", "conditions": "1 µM", "remaining binding": "0.2%"}
{"SMILES": "FC(F)(F)Oc1cccc(-c2cnc3ccc(-c4ccncc4)nn23)c1", "test": "cell-free assay, competition with immobilised ligand", "conditions": "5 µM", "remaining binding": "23%"}
